According to ChEMBL document CHEMBL1129428 (J Med Chem, 1996):

What was measured:
Mus musculus [1] = test: Anticonvulsant activity after intraperitoneal injection into mice by using MES screen test after 0.5 hr; assay type: functional
Mus musculus [2] = test: Anticonvulsant activity after intraperitoneal injection into mice measured in a maximal electroshock scree (MES) screen; assay type: functional
Mus musculus [3] = test: Anticonvulsant activity after intraperitoneal injection into mice by using scPTZ screen test after 4 hr; assay type: functional
Rattus norvegicus [4] = test: Compound was tested for anticonvulsant activity after Oral Administration into Rats by using MES screen test after 0.25h,dose 12.5 mg/kg; No activity was demonstarted; assay type: functional, organism-based; design: dose 12.5 mg/kg
Outline: (§1)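 Rats received the compound orally. […] Rats were tested in the MES screen at 0.25, 0.5, 1, 2 and 4 h. Each value is the number of rats protected out of 4. The test followed NINDS procedures.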

Rattus norvegicus [5] = test: Compound was tested for anticonvulsant activity after Oral Administration into Rats by using MES screen test after 2h.,dose 12.5 mg/kg; number of rats out of four which were protected; assay type: functional; outline: as §1
Rattus norvegicus [6] = test: Compound was tested for anticonvulsant activity after Oral Administration into Rats by using MES screen test after 4h,dose 12.5 mg/kg; No activity was demonstarted; assay type: functional, organism-based; design: dose 12.5 mg/kg; outline: as §1
Rattus norvegicus [7] = test: Compound was tested for anticonvulsant activity after Oral Administration into Rats by using MES screen test after 0.5h,dose 12.5 mg/kg; No activity was demonstarted; assay type: functional, organism-based; design: dose 12.5 mg/kg; outline: as §1
Rattus norvegicus [8] = test: Compound was tested for anticonvulsant activity after Oral Administration into Rats by using MES screen test after 1h,dose 12.5 mg/kg; number of rats out of four which were protected; assay type: functional; outline: as §1
Mus musculus [9] = test: Anticonvulsant activity after intraperitoneal injection into mice by using scPTZ screen after 0.5 hr; assay type: functional
Mus musculus [10] = test: Compound was tested for toxicity after intraperitoneal injection into mice by using toxicity screen test after 4 hr; assay type: organism-based; conditions: in vivo, ip
Outline: (§2)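 Mice injected intraperitoneally at 30, 100 and 300 mg/kg and examined 0.5 and 4 h afterwards. Each entry is the minimum dose giving activity (MES protection, scPTZ protection, or rotorod failure for neurotoxicity) in half or more of the mice. Activity is called absent if nothing occurs at 300 mg/kg.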

Mus musculus [11] = test: Compound was tested for anticonvulsant activity after intraperitoneal injection into mice by using MES screen test after 1h,dose 12.50 mg/kg; assay type: functional; conditions: ip
[12] = Compound was tested for toxicity after intraperitoneal injection into mice by using neurotoxicity screen test after 2 hr; assay type: organism-based; conditions: mouse, in vivo, ip
Outline: (§3)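 Quantitative intraperitoneal mouse testing in the MES, scPTZ or rotorod neurotoxicity screens at the peak time given for each compound (0.25–2 h). ED50 or TD50 reported in mg/kg with 95% CI and slope (SE).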

Rattus norvegicus [13] = test: Compound was tested for anticonvulsant activity after Oral Administration into Rats by using MES screen test after 0.25h,dose 12.5 mg/kg; number of rats out of four which were protected; assay type: functional; outline: as §1
Rattus norvegicus [14] = test: Compound was tested for anticonvulsant activity after Oral Administration into Rats by using MES screen test after 2h,dose 12.5 mg/kg; No activity was demonstarted; assay type: functional, organism-based; design: dose 12.5 mg/kg; outline: as §1
[15] = Protection index = TD50/ED50 (MES); conditions: mouse, in vivo; read-out: PI
Rattus norvegicus [16] = test: Compound was tested for anticonvulsant activity after Oral Administration into Rats by using MES screen test after 4h,dose 15 mg/kg; number of rats out of four which were protected; assay type: functional; outline: as §1
Rattus norvegicus [17] = test: Compound was tested for anticonvulsant activity after Oral Administration into Rats by using MES screen test after 0.25h,dose 15 mg/kg; No activity was demonstarted; assay type: functional, organism-based; design: dose 15 mg/kg; outline: as §1
Rattus norvegicus [18] = test: Compound was tested for anticonvulsant activity after Oral Administration into Rats by using MES screen test after 0.5h,dose 15 mg/kg; No activity was demonstarted; assay type: functional, organism-based; design: dose 15 mg/kg; outline: as §1
Rattus norvegicus [19] = test: Compound was tested for anticonvulsant activity after Oral Administration into Rats by using MES screen test after 1h,dose 15 mg/kg; number of rats out of four which were protected; assay type: functional; outline: as §1
Rattus norvegicus [20] = test: Compound was tested for anticonvulsant activity after Oral Administration into Rats by using MES screen test after 2h,dose 15 mg/kg; number of rats out of four which were protected; assay type: functional; outline: as §1
Mus musculus [21] = test: Compound was tested for anticonvulsant activity after intraperitoneal injection into mice by using MES screen test after 0.5 hr; assay type: functional; conditions: ip; outline: as §2
Mus musculus [22] = test: Compound was tested for anticonvulsant activity after intraperitoneal injection into mice by using scPTZ screen test after 0.5 hr; assay type: functional; conditions: ip; outline: as §2
[23] = Compound was tested for […] after intraperitoneal injection into mice by using neurotoxicity screen test after 2 hr; assay type: organism-based; conditions: mouse, in vivo, ip; outline: as §3
Rattus norvegicus [24] = test: Compound was tested for anticonvulsant activity after Oral Administration into Rats by using MES screen test after 4h,dose 50 mg/kg; number of rats out of four which were protected; assay type: functional; outline: as §1
Rattus norvegicus [25] = test: Compound was tested for anticonvulsant activity after Oral Administration into Rats by using MES screen test after 2h,dose 50 mg/kg; number of rats out of four which were protected; assay type: functional; outline: as §1
Rattus norvegicus [26] = test: Compound was tested for anticonvulsant activity after Oral Administration into Rats by using MES screen test after 0.25h,dose 50 mg/kg; No activity was demonstarted; assay type: functional, organism-based; design: dose 50 mg/kg; outline: as §1
Rattus norvegicus [27] = test: Compound was tested for anticonvulsant activity after Oral Administration into Rats by using MES screen test after 0.5h,dose 50 mg/kg; number of rats out of four which were protected; assay type: functional; outline: as §1
Rattus norvegicus [28] = test: Compound was tested for anticonvulsant activity after Oral Administration into Rats by using MES screen test after 1h,dose 50 mg/kg; number of rats out of four which were protected; number of rats out of four which were protected; assay type: functional; outline: as §1
Mus musculus [29] = test: Compound was tested for toxicity after intraperitoneal injection into mice using toxicity screen test; conditions: in vivo, ip
Mus musculus [30] = test: Toxicity after intraperitoneal injection into mice by using toxicity screen test after 0.5 hr; assay type: organism-based; conditions: in vivo, ip; outline: as §2
Mus musculus [31] = test: Compound was tested for anticonvulsant activity after intraperitoneal injection into mice by using MES screen test after 2 hr; assay type: functional; conditions: ip; outline: as §3
Mus musculus [32] = test: Compound was tested for anticonvulsant activity after intraperitoneal injection into mice by using scPTZ screen test after 2 hr; assay type: functional; conditions: ip; outline: as §3
Rattus norvegicus [33] = test: Compound was tested for anticonvulsant activity after Oral Administration into Rats by using MES screen test after 4h,dose 12.5 mg/kg; number of rats out of four which were protected; assay type: functional; outline: as §1
Rattus norvegicus [34] = test: Anticonvulsant activity after oral administration into rats; assay type: functional; design: concentration or dose not given beside the values
Rattus norvegicus [35] = test: Compound was tested for anticonvulsant activity after Oral Administration into rat by using MES screen test after 6 hr; assay type: functional
Outline: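 Oral dosing in rats, maximal electroshock challenge, with ED50, 95% CI, slope and SE determined at the time listed for each compound (0.25 to 6 h range).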

Rattus norvegicus [36] = test: Compound was tested for anticonvulsant activity after Oral Administration into Rats by using MES screen test after 2h,dose 12.5 mg/kg; number of rats out of four which were protected; assay type: functional; outline: as §1
Mus musculus [37] = test: Compound was tested for anticonvulsant activity after intraperitoneal injection into mice by using MES screen test after 4 hr; assay type: functional; conditions: ip; outline: as §2
Mus musculus [38] = test: Compound was tested for anticonvulsant activity after intraperitoneal injection into mice by using scPTZ screen test after 4 hr; assay type: functional; conditions: ip; outline: as §2
[39] = Compound was tested for toxicity after intraperitoneal injection into mice by using neurotoxicity screen test after 4 hr; assay type: organism-based; conditions: mouse, in vivo, ip; outline: as §2
Rattus norvegicus [40] = test: Compound was tested for anticonvulsant activity after Oral Administration into rat by using MES screen test at 4 hr; assay type: functional
Outline: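 Rats dosed orally, typically at 50 mg/kg first, then mostly 12.5 mg/kg (some compounds at 30 mg/kg), and tested by maximal electroshock. Four rats per compound, scored at 0.25, 0.5, 1, 2 and 4 h as the number of rats protected out of 4.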

[41] = Compound was tested for toxicity after oral administration in rat by using neurotoxicity screen test after 0.25-24 hr; assay type: organism-based; conditions: in vivo
Outline: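 Rat neurotoxicity after oral dosing, observed at 0.25, 0.5, 1, 2, 4, 6, 8 and 24 h (8 h omitted for one compound).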

Mus musculus [42] = test: Compound was tested for anticonvulsant activity after intraperitoneal injection into mice by using MES screen test after 1 hr; assay type: functional; conditions: ip; outline: as §3
[43] = Compound was tested for toxicity after intraperitoneal injection into mice by using neurotoxicity screen test after 1 hr; assay type: organism-based; conditions: mouse, in vivo, ip; outline: as §3
[44] = Protection index = TD50/ED50 (scPTZ ); assay type: ADME; conditions: read-out: PI
Outline: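 Protection index calculated as TD50/ED50 from mouse intraperitoneal scPTZ ED50 and rotorod TD50 values, each taken at its own peak time.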

Structure (SMILES)	Dose (Mus musculus [1]) [mg/kg]	Dose (Mus musculus [2]) [mg/kg]	Dose (Mus musculus [3]) [mg/kg]	Activity (Rattus norvegicus [4])	Activity (Rattus norvegicus [7])	Activity (Rattus norvegicus [8])	Dose (Mus musculus [9]) [mg/kg]	Dose (Mus musculus [10]) [mg/kg]	selectivity ratio [15]	Activity (Rattus norvegicus [33])	Activity (Rattus norvegicus [36])	other results
NC(=O)N/N=C\c1ccc(OCc2ccccc2)cc1	300	300	100	No activity	No activity	1						Activity (Rattus norvegicus [5]): 1; Activity (Rattus norvegicus [6]): No activity
Cc1ccc(C)c(Oc2ccc(/C=N/NC(N)=O)cc2)c1	100	100	300		No activity	1	30	300	10.3			ED50 (Mus musculus [11]): 34.7 mg/kg; TD50 at 2 h [12]: 356 mg/kg; Activity (Rattus norvegicus [6]): No activity; Activity (Rattus norvegicus [13]): 1; Activity (Rattus norvegicus [14]): No activity
CCC(C)(C)c1ccc(Oc2ccc(/C=N/NC(N)=O)cc2)cc1	300											Activity (Rattus norvegicus [16]): 4; Activity (Rattus norvegicus [17]): No activity; Activity (Rattus norvegicus [18]): No activity; Activity (Rattus norvegicus [19]): 2; Activity (Rattus norvegicus [20]): 3
NC(=O)N/N=C\c1ccc(Oc2cccc(Cl)c2)cc1	30	100	300				30	100				ED50 (Mus musculus [21]): 27.7 mg/kg; ED50 (Mus musculus [22]): 41.2 mg/kg; TD50 at 2 h [23]: 64.5 mg/kg; Activity (Rattus norvegicus [24]): 4; Activity (Rattus norvegicus [25]): 4; Activity (Rattus norvegicus [26]): No activity; Activity (Rattus norvegicus [27]): 4; Activity (Rattus norvegicus [28]): 4; Dose (Mus musculus [29]): 300 mg/kg
CCc1ccc(Oc2ccc(/C=N/NC(N)=O)cc2)cc1	30	30		No activity		4	300	100	3.32	4	4	Dose (Mus musculus [30]): 300 mg/kg; ED50 (Mus musculus [31]): 10.3 mg/kg; ED50 (Mus musculus [32]): > 100 mg/kg; TD50 at 2 h [12]: 34 mg/kg; Activity (Rattus norvegicus [34]): 2; ED50 (Rattus norvegicus [35]): 6.48 mg/kg
CC(C)(C)c1ccc(Oc2ccc(/C=N\NC(N)=O)cc2)cc1	100	30	100	No activity	No activity	4		100		4	4	Dose (Mus musculus [30]): 100 mg/kg; ED50 (Mus musculus [37]): 8.87 mg/kg; ED50 (Mus musculus [38]): > 150 mg/kg; TD50 at 4 h [39]: 106 mg/kg; ED50 (Rattus norvegicus [40]): 1.68 mg/kg; TD50 [41]: > 500 mg/kg
C/C(=N/NC(N)=O)c1ccc(Sc2ccc(Br)cc2)cc1	100	30				4	300	300	11.3	4	4	ED50 (Mus musculus [42]): 3.82 mg/kg; ED50 (Mus musculus [22]): 41.9 mg/kg; TD50 at 1 h [43]: 43.2 mg/kg; Activity (Rattus norvegicus [13]): 1; Activity (Rattus norvegicus [34]): 3; selectivity ratio [44]: 1.03
